# ChEMBL document CHEMBL1629526, “4-[1-(Substituted aryl/alkyl carbonyl)-benzoimidazol-2-yl]-benzenesulfonic acids: synthesis, antimicrobial activity, QSAR studies, and antiviral evaluation” (Eur J Med Chem, 2010)
# Tests used:
# [1] = Cytotoxicity against human HEL cells assessed as altered cell morphology; format: cell-based
# Procedure, shortened: (§1)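 Uninfected cell cultures run alongside the antiviral assays, exposed to serial compound dilutions and incubated at 37 °C for 2–4 days. Toxicity was scored microscopically and reported as the minimum cytotoxic concentration (MCC), the lowest concentration causing a detectable change in normal cell morphology.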
# HeLa = assay: Cytotoxicity against human HeLa cells assessed as cell viability by MTS assay; format: cell-based; settings: hela
# Procedure, shortened: (§2)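 Uninfected cultures were run in parallel with the antiviral assays. Viability was read by colorimetric formazan MTS assay.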
# MDCK = assay: Cytotoxicity against MDCK cells assessed as cell viability by MTS assay; format: cell-based, Canis lupus familiaris; settings: dog, mdck; procedure, shortened: as §2
# Human respirovirus 3 = assay: Antiviral activity against parainfluenza-3 virus infected in african green monkey Vero cells assessed as inhibition of virus induced cytopathicity after 2 to 4 days by MTS assay; format: functional, organism-based; settings: Human respirovirus 3, Vero
# Vaccinia virus = assay: Antiviral activity against Vaccinia virus infected in HEL cells assessed as inhibition of virus induced cytopathicity after 2 to 4 days by MTS assay; format: functional, organism-based; settings: Orthopoxvirus vaccinia
# Bacillus subtilis = assay: Antimicrobial activity against Bacillus subtilis after 24 hrs by tube dilution method; format: functional
# Procedure, shortened: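 Serial dilutions in double-strength nutrient broth (I.P.) with ciprofloxacin as reference, tube dilution, incubated 37 °C for 24 h. MIC is the lowest concentration that inhibited growth.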
# Coxsackievirus B4 [2] = assay: Antiviral activity against Coxsackie virus B4 infected in african green monkey Vero cells assessed as inhibition of virus induced cytopathicity after 2 to 4 days by MTS assay; format: functional, organism-based; settings: Enterovirus B
# Candida albicans = assay: Antimicrobial activity against Candida albicans after 48 hrs by tube dilution method; format: functional
# Escherichia coli = assay: Antimicrobial activity against Escherichia coli after 24 hrs by tube dilution method; format: functional
# Coxsackievirus B4 [3] = assay: Antiviral activity against coxsackievirus B4 infected in human HeLa cells assessed as inhibition of virus induced cytopathicity after 2 to 4 days by MTS assay; format: functional, organism-based; settings: Enterovirus B
# [4] = system: Vesicular stomatitis virus; assay: Antiviral activity against Vesicular stomatitis virus infected in human HeLa cells assessed as inhibition of virus induced cytopathicity by visual scoring of CPE; format: functional, organism-based
# [5] = system: Mammalian orthoreovirus 1; assay: Antiviral activity against Reovirus 1 virus infected in african green monkey Vero cells assessed as inhibition of virus induced cytopathicity after 2 to 4 days by MTS assay; format: functional, organism-based; settings: Mammalian orthoreovirus 1, Vero
# [6] = system: Respiratory syncytial virus; assay: Antiviral activity against Respiratory syncytial virus infected in human HeLa cells assessed as inhibition of virus induced cytopathicity after 2 to 4 days by MTS assay; format: functional, organism-based
# [7] = Cytotoxicity against african green monkey Vero cells assessed as altered cell morphology; format: cell-based; settings: chlorocebus sabaeus; procedure, shortened: as §1
# Human alphaherpesvirus 1 [8] = assay: Antiviral activity against thymidine kinase deficient acyclovir-resistant Herpes simplex virus 1 KOS infected in HEL cells assessed as inhibition of virus induced cytopathicity after 2 to 4 days by MTS assay; format: functional, organism-based; settings: Human alphaherpesvirus 1, KOS
# Coxsackievirus B4 [9] = assay: Antiviral activity against coxsackievirus B4 infected in human HeLa cells assessed as inhibition of virus induced cytopathicity by visual scoring of CPE; format: functional, organism-based; settings: Enterovirus B
# Felid alphaherpesvirus 1 = assay: Antiviral activity against Feline herpesvirus 1 infected in cat CRFK cells assessed as inhibition of virus induced cytopathicity after 2 to 4 days by MTS assay; format: functional, organism-based; settings: Felid alphaherpesvirus 1, CRFK
# Sindbis virus = assay: Antiviral activity against Sindbis virus infected in african green monkey Vero cells assessed as inhibition of virus induced cytopathicity after 2 to 4 days by MTS assay; format: functional, organism-based
# Influenza B virus [10] = assay: Antiviral activity against Influenza B virus infected in MDCK cells assessed as inhibition of virus induced cytopathicity after 2 to 4 days by MTS assay; format: functional, organism-based
# [11] = system: Vesicular stomatitis virus; assay: Antiviral activity against Vesicular stomatitis virus infected in HEL cells assessed as inhibition of virus induced cytopathicity after 2 to 4 days by MTS assay; format: functional, organism-based
# Influenza A virus [12] = assay: Antiviral activity against Influenza A H3N2 virus subtype infected in MDCK cells assessed as inhibition of virus induced cytopathicity by visual scoring of CPE; format: functional, organism-based
# Aspergillus niger = assay: Antimicrobial activity against Aspergillus niger after 7 days by tube dilution method; format: functional; settings: 168 h
# Feline coronavirus = assay: Antiviral activity against Feline coronavirus infected in cat CRFK cells assessed as inhibition of virus induced cytopathicity after 2 to 4 days by MTS assay; format: functional, organism-based; settings: Alphacoronavirus 1, CRFK
# [13] = Cytotoxicity against human HeLa cells assessed as altered cell morphology; format: cell-based; procedure, shortened: as §1
# Staphylococcus aureus = assay: Antimicrobial activity against Staphylococcus aureus after 24 hrs by tube dilution method; format: functional
# Human alphaherpesvirus 1 [14] = assay: Antiviral activity against Herpes simplex virus 1 KOS infected in HEL cells assessed as inhibition of virus induced cytopathicity after 2 to 4 days by MTS assay; format: functional, organism-based; settings: Human alphaherpesvirus 1, KOS
# Punta Toro virus = assay: Antiviral activity against Punta Toro virus infected in african green monkey Vero cells assessed as inhibition of virus induced cytopathicity after 2 to 4 days by MTS assay; format: functional, organism-based
# Influenza A virus [15] = assay: Antiviral activity against Influenza A H3N2 virus subtype infected in MDCK cells assessed as inhibition of virus induced cytopathicity after 2 to 4 days by MTS assay; format: functional, organism-based
# [16] = system: Vesicular stomatitis virus; assay: Antiviral activity against Vesicular stomatitis virus infected in human HeLa cells assessed as inhibition of virus induced cytopathicity after 2 to 4 days by MTS assay; format: functional, organism-based
# Human alphaherpesvirus 2 = assay: Antiviral activity against Herpes simplex virus 2 G infected in HEL cells assessed as inhibition of virus induced cytopathicity after 2 to 4 days by MTS assay; format: functional, organism-based; settings: Human alphaherpesvirus 2, strain G
# Influenza B virus [17] = assay: Antiviral activity against Influenza B virus infected in MDCK cells assessed as inhibition of virus induced cytopathicity by visual scoring of CPE; format: functional, organism-based
# [18] = system: Respiratory syncytial virus; assay: Antiviral activity against Respiratory syncytial virus infected in human HeLa cells assessed as inhibition of virus induced cytopathicity by visual scoring of CPE; format: functional, organism-based
# [19] = Cytotoxicity against MDCK cells assessed as altered cell morphology; format: cell-based, Canis lupus familiaris; settings: dog; procedure, shortened: as §1
# [20] = Cytotoxicity against cat CRFK cells assessed as cell viability by MTS assay; format: cell-based, Felis catus; settings: crfk; procedure, shortened: as §2
Structure (SMILES),MCC [1] [µg/mL],CC50 (HeLa) [µg/mL],CC50 (MDCK) [µg/mL],EC50 (Human respirovirus 3) [µg/mL],EC50 (Vaccinia virus) [µg/mL],MBC (Bacillus subtilis) [µg/mL],EC50 (Coxsackievirus B4 [2]) [µg/mL],MFC (Candida albicans) [µg/mL],MBC (Escherichia coli) [µg/mL],EC50 (Coxsackievirus B4 [3]) [µg/mL],EC50 [4] [µg/mL],EC50 [5] [µg/mL],EC50 [6] [µg/mL],MCC [7] [µg/mL],EC50 (Human alphaherpesvirus 1 [8]) [µg/mL],EC50 (Coxsackievirus B4 [9]) [µg/mL],EC50 (Felid alphaherpesvirus 1) [µg/mL],EC50 (Sindbis virus) [µg/mL],EC50 (Influenza B virus [10]) [µg/mL],EC50 [11] [µg/mL],other results
O=C(c1ccc([N+](=O)[O-])cc1)n1c(-c2ccc(S(=O)(=O)O)cc2)nc2ccccc21,> 100,> 100,> 100,> 100,> 100,50,> 100,25,1.56,> 100,> 100,> 100,> 100,> 100,> 100,> 100,> 100,> 100,> 100,> 100,EC50 (Influenza A virus [12]): > 100 µg/mL; MFC (Aspergillus niger): > 50 µg/mL; EC50 (Feline coronavirus): > 100 µg/mL; MCC [13]: > 100 µg/mL; MBC (Staphylococcus aureus): 50 µg/mL; EC50 (Human alphaherpesvirus 1 [14]): > 100 µg/mL; EC50 (Punta Toro virus): > 100 µg/mL; EC50 (Influenza A virus [15]): > 100 µg/mL; EC50 [16]: > 100 µg/mL; EC50 (Human alphaherpesvirus 2): > 100 µg/mL; EC50 (Influenza B virus [17]): > 100 µg/mL; EC50 [18]: > 100 µg/mL; MCC [19]: > 100 µg/mL; CC50 [20]: > 100 µg/mL
CCCCCCCCCCCCCCCC(=O)n1c(-c2ccc(S(=O)(=O)O)cc2)nc2ccccc21,> 100,> 100,> 100,> 100,> 100,12.5,> 100,> 50,12.5,> 100,> 100,> 100,> 100,> 100,> 100,> 100,> 100,> 100,> 100,> 100,EC50 (Influenza A virus [12]): > 100 µg/mL; MFC (Aspergillus niger): > 50 µg/mL; EC50 (Feline coronavirus): > 100 µg/mL; MCC [13]: > 100 µg/mL; MBC (Staphylococcus aureus): 6.25 µg/mL; EC50 (Human alphaherpesvirus 1 [14]): > 100 µg/mL; EC50 (Punta Toro virus): > 100 µg/mL; EC50 (Influenza A virus [15]): > 100 µg/mL; EC50 [16]: > 100 µg/mL; EC50 (Human alphaherpesvirus 2): > 100 µg/mL; EC50 (Influenza B virus [17]): > 100 µg/mL; EC50 [18]: > 100 µg/mL; MCC [19]: > 100 µg/mL; CC50 [20]: > 100 µg/mL
O=C(c1ccccc1Cl)n1c(-c2ccc(S(=O)(=O)O)cc2)nc2ccccc21,> 100,> 100,> 100,> 100,> 100,> 50,> 100,> 50,1.56,> 100,> 100,> 100,> 100,> 100,> 100,> 100,> 100,> 100,> 100,> 100,EC50 (Influenza A virus [12]): > 100 µg/mL; MFC (Aspergillus niger): > 50 µg/mL; EC50 (Feline coronavirus): > 100 µg/mL; MCC [13]: > 100 µg/mL; MBC (Staphylococcus aureus): 25 µg/mL; EC50 (Human alphaherpesvirus 1 [14]): > 100 µg/mL; EC50 (Punta Toro virus): > 100 µg/mL; EC50 (Influenza A virus [15]): > 100 µg/mL; EC50 [16]: > 100 µg/mL; EC50 (Human alphaherpesvirus 2): > 100 µg/mL; EC50 (Influenza B virus [17]): > 100 µg/mL; EC50 [18]: > 100 µg/mL; MCC [19]: > 100 µg/mL; CC50 [20]: > 100 µg/mL
Cc1ccccc1C(=O)n1c(-c2ccc(S(=O)(=O)O)cc2)nc2ccccc21,> 100,> 100,> 100,> 100,> 100,> 50,> 100,50,3.12,> 100,> 100,> 100,> 100,> 100,> 100,> 100,> 100,> 100,> 100,> 100,EC50 (Influenza A virus [12]): > 100 µg/mL; MFC (Aspergillus niger): > 50 µg/mL; EC50 (Feline coronavirus): > 100 µg/mL; MCC [13]: > 100 µg/mL; MBC (Staphylococcus aureus): 6.25 µg/mL; EC50 (Human alphaherpesvirus 1 [14]): > 100 µg/mL; EC50 (Punta Toro virus): > 100 µg/mL; EC50 (Influenza A virus [15]): > 100 µg/mL; EC50 [16]: > 100 µg/mL; EC50 (Human alphaherpesvirus 2): > 100 µg/mL; EC50 (Influenza B virus [17]): > 100 µg/mL; EC50 [18]: > 100 µg/mL; MCC [19]: > 100 µg/mL; CC50 [20]: > 100 µg/mL
